# Legend:
# Mus musculus [1] = species: Mus musculus; experiment: Biodistribution of [18F]-radiolabeled compound in the mouse heart after 5 minutes (average uptake in (%injected dose)/(% body weight); type: ADME, organism-based; settings: in vivo
# Outline: (§1)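 Adult male C57 Black mice (about 20 g), anesthetized with 1 mg sodium pentobarbital ip, given 0.1 mL (~0.05 mCi) tracer via tail vein. Killed by cervical dislocation at set times (5–90 min). Organs sampled, counted, weighed. Injected dose measured against weighed standards, minus residual tail activity. %id/g multiplied by body weight gives normalized uptake. Mean ± SD, N = 3 (N = 2 at 5 min).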
# Mus musculus [2] = species: Mus musculus; experiment: Biodistribution of [18F]-radiolabeled compound in the mouse liver after 30 minutes (average uptake in (%injected dose)/(% body weight); type: ADME, organism-based; settings: in vivo, 0.5 h; outline: as §1
# Mus musculus [3] = species: Mus musculus; experiment: Biodistribution of [18F]-radiolabeled compound in the mouse brain after 90 minutes (average uptake in (%injected dose)/(% body weight); type: ADME, organism-based; settings: in vivo, 1.5 h; outline: as §1
# Mus musculus [4] = species: Mus musculus; experiment: Biodistribution of [18F]-radiolabeled compound in the mouse muscle after 60 minutes (average uptake in (%injected dose)/(% body weight); type: ADME, organism-based, Muscle tissue; settings: in vivo, 1 h; outline: as §1
# Mus musculus [5] = species: Mus musculus; experiment: Biodistribution of [18F]-radiolabeled compound in the mouse kidney after 15 minutes (average uptake in (%injected dose)/(% body weight); type: ADME, organism-based; settings: in vivo, 0.25 h; outline: as §1
# Mus musculus [6] = species: Mus musculus; experiment: Biodistribution of [18F]-radiolabeled compound in the mouse liver after 90 minutes (average uptake in (%injected dose)/(% body weight); type: ADME, organism-based; settings: in vivo, 1.5 h; outline: as §1
# Mus musculus [7] = species: Mus musculus; experiment: Biodistribution of [18F]-radiolabeled compound in the mouse liver after 15 minutes (average uptake in (%injected dose)/(% body weight); type: ADME, organism-based; settings: in vivo, 0.25 h; outline: as §1
# Mus musculus [8] = species: Mus musculus; experiment: Biodistribution of [18F]-radiolabeled compound in the mouse lung after 60 minutes (average uptake in (%injected dose)/(% body weight); type: ADME, organism-based; settings: in vivo, 1 h; outline: as §1
# Mus musculus [9] = species: Mus musculus; experiment: Biodistribution of [18F]-radiolabeled compound in the mouse brain after 30 minutes (average uptake in (%injected dose)/(% body weight); type: ADME, organism-based; settings: in vivo, 0.5 h; outline: as §1
# Mus musculus [10] = species: Mus musculus; experiment: Biodistribution of [18F]-radiolabeled compound in the mouse blood after 5 minutes (average uptake in (%injected dose)/(% body weight); type: ADME, organism-based; settings: in vivo; outline: as §1
# Mus musculus [11] = species: Mus musculus; experiment: Biodistribution of [18F]-radiolabeled compound in the mouse brain after 15 minutes (average uptake in (%injected dose)/(% body weight); type: ADME, organism-based; settings: in vivo, 0.25 h; outline: as §1
# Mus musculus [12] = species: Mus musculus; experiment: Biodistribution of [18F]-radiolabeled compound in the mouse brain after 5 minutes (average uptake in (%injected dose)/(% body weight); type: ADME, organism-based; settings: in vivo; outline: as §1
# Mus musculus [13] = species: Mus musculus; experiment: Biodistribution of [18F]-radiolabeled compound in the mouse heart after 90 minutes (average uptake in (%injected dose)/(% body weight); type: ADME, organism-based; settings: in vivo, 1.5 h; outline: as §1
# Mus musculus [14] = species: Mus musculus; experiment: Biodistribution of [18F]-radiolabeled compound in the mouse liver after 60 minutes (average uptake in (%injected dose)/(% body weight); type: ADME, organism-based; settings: in vivo, 1 h; outline: as §1
# Mus musculus [15] = species: Mus musculus; experiment: Biodistribution of [18F]-radiolabeled compound in the mouse intestine after 90 minutes (average uptake in (%injected dose)/(% body weight); type: ADME, organism-based; settings: in vivo, 1.5 h; outline: as §1
# Mus musculus [16] = species: Mus musculus; experiment: Biodistribution of [18F]-radiolabeled compound in the mouse bone after 60 minutes (average uptake in (%injected dose)/(% body weight); type: ADME, organism-based, Bone element; settings: in vivo, 1 h; outline: as §1
# Mus musculus [17] = species: Mus musculus; experiment: Biodistribution of [18F]-radiolabeled compound in the mouse bone after 30 minutes (average uptake in (%injected dose)/(% body weight); type: ADME, organism-based, Bone element; settings: in vivo, 0.5 h; outline: as §1
# Mus musculus [18] = species: Mus musculus; experiment: Biodistribution of [18F]-radiolabeled compoundP in the mouse spleen after 15 minutes (average uptake in (%injected dose)/(% body weight); type: ADME, organism-based; settings: in vivo, 0.25 h; outline: as §1
# Mus musculus [19] = species: Mus musculus; experiment: Biodistribution of [18F]-radiolabeled compound in the mouse spleen after 5 minutes (average uptake in (%injected dose)/(% body weight); type: ADME, organism-based; settings: in vivo; outline: as §1
# Mus musculus [20] = species: Mus musculus; experiment: Biodistribution of [18F]-radiolabeled compound in the mouse blood after 90 minutes (average uptake in (%injected dose)/(% body weight); type: ADME, organism-based; settings: in vivo, 1.5 h; outline: as §1
# [21] = Ratio between Vmax and Km; type: ADME
# Outline: (§2)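 Rat liver MAO (crude P2 mitochondrial fraction from adult male Wistar rats, in pH 7.4 phosphate buffer) incubated with substrate at 30 μM to 5 mM; colorimetric detection of H2O2 formed. Blanks contained 0.1 mM pargyline. Vmax and Km from linear regression of Lineweaver-Burk plots; means ± SE of n separate experiments; ANOVA with post-hoc Scheffe test.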
# Mus musculus [22] = species: Mus musculus; experiment: Biodistribution of [18F]-radiolabeled compound in the mouse spleen after 90 minutes (average uptake in (%injected dose)/(% body weight); type: ADME, organism-based; settings: in vivo, 1.5 h; outline: as §1
# Mus musculus [23] = species: Mus musculus; experiment: Biodistribution of [18F]-radiolabeled compound in the mouse muscle after 30 minutes (average uptake in (%injected dose)/(% body weight); type: ADME, organism-based, Muscle tissue; settings: in vivo, 0.5 h; outline: as §1
# [24] = separate experiments, n=4); type: ADME; outline: as §2
# Mus musculus [25] = species: Mus musculus; experiment: Biodistribution of [18F]-radiolabeled compound in the mouse intestine after 5 minutes (average uptake in (%injected dose)/(% body weight); type: ADME, organism-based; settings: in vivo; outline: as §1
# Mus musculus [26] = species: Mus musculus; experiment: Biodistribution of [18F]-radiolabeled compound in the mouse muscle after 15 minutes (average uptake in (%injected dose)/(% body weight); type: ADME, organism-based, Muscle tissue; settings: in vivo, 0.25 h; outline: as §1
# Mus musculus [27] = species: Mus musculus; experiment: Biodistribution of [18F]-radiolabeled compound in the mouse heart after 15 minutes (average uptake in (%injected dose)/(% body weight); type: ADME, organism-based; settings: in vivo, 0.25 h; outline: as §1
smiles,measurement,setting,value
CN1CC=C(c2ccccc2CF)CC1,Time,Mus musculus [1],2.54 min
same,Time,Mus musculus [2],1.36 min
same,Time,Mus musculus [3],0.76 min
same,Time,Mus musculus [4],0.3 min
same,Time,Mus musculus [5],2.64 min
same,Time,Mus musculus [6],0.778 min
same,Time,Mus musculus [7],2.33 min
same,Time,Mus musculus [8],1.6 min
same,Time,Mus musculus [9],0.68 min
same,Time,Mus musculus [10],0.67 min
same,Time,Mus musculus [11],0.82 min
same,Time,Mus musculus [12],1.48 min
same,Time,Mus musculus [13],1.84 min
same,Time,Mus musculus [14],0.72 min
same,Time,Mus musculus [15],2.32 min
same,Time,Mus musculus [16],2.22 min
same,Time,Mus musculus [17],1.91 min
same,Time,Mus musculus [18],1.33 min
same,Time,Mus musculus [19],1.37 min
same,Time,Mus musculus [20],0.25 min
same,Ratio,[21],3.83
same,Time,Mus musculus [22],0.95 min
same,Time,Mus musculus [23],0.43 min
same,Km,[24],159 µM
same,Time,Mus musculus [25],1.36 min
same,Time,Mus musculus [26],0.54 min
same,Time,Mus musculus [27],2.41 min

# From ChEMBL document CHEMBL1126990, “Design and synthesis of 18F-labeled neurotoxic analogs of MPTP” (J Med Chem, 1993)
